Screens as filed in PubChem.
D1 allo mod: allosterically modulates the human D1 dopamine receptor. 58,000 compounds, 5.9% hits. AID 641. HEK293 D1, CRE-luciferase, dopamine EC30 potentiation; actives deviate in either direction. P21728. B-score at 10 µM;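 active = luminescence count or its row- and column-corrected plate score outside the 99.7% band of the plate's sample wells, on either side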
Target sequence (P21728 whole entry, looked up): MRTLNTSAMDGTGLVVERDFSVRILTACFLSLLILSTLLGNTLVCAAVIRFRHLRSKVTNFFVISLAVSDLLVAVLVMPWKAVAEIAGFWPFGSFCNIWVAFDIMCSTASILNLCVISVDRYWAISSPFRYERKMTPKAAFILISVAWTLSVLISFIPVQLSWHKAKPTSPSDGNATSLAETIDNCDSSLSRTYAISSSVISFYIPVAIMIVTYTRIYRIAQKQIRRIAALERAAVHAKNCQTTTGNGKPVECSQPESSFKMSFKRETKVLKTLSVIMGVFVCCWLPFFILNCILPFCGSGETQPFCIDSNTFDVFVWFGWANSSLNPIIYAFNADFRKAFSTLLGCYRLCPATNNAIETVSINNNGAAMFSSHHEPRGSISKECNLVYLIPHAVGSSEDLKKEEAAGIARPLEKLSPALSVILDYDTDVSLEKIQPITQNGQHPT
AP ELISA ortho: alternative pathway complement inhibition, orthogonal assay; inhibition, % at 5 µM; AID 1235; Human serum alternative complement pathway, LPS-coated ELISA, C3 deposition; tested in compound mixtures; 62,000 compounds, 0.08% hits;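 active = inhibition above 30% in each of the two pooled mixtures holding the compound, so the lower value exceeds 30%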
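Test system: human serum alternative complement pathway, C3 deposition on LPS-coated wells; also added: Plate-bound LPS; doses: 5 µM per compound in ten-compound mixtures; schedule: 1 h at 37 °C; detection: Anti-C3 ELISA, OD 450 nm; evaluation: percent inhibition of C3 deposition onto LPS; repeats: two pool placements per compound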
HEK293 NFkB inh: inhibitors of the PMA/ionomycin-induced NF-kB reporter in HEK293 cells. HEK-293 NF-kB luciferase reporter, luminescence. inhibition, % at 3 µM. 62,000 compounds, 0.21% hits. AID 465;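 active = inhibition above the mean of all tested compounds plus 3 SD, cut at about 40% in these data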
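Reagent: PMA plus ionomycin mix as NF-kB-activating stimulus. Assay system: NF-kB luciferase reporter HEK-293 cells. Technique: luminescence from luciferase substrate reagent. Incubation: 1 h compound pre-incubation, 16 h PMA/ionomycin at 37 °C. Benchmarks: DMSO only as uninhibited control, 10 µM reference inhibitor as full inhibition. Repeats: tested once.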
E coli RNAP: blocks E. coli RNA polymerase transcription; P0A8V2; fluorescence transcription assay; inhibition, %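 (tested at 10 µM)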; 62,000 compounds, 0.2% hits; AID 559; in the data active = inhibition above about 20%
hDAT+cocaine: human DAT dopamine uptake with cocaine, either direction | Q01959 | LLC-PK1 hDAT cells, [14C]-dopamine uptake with cocaine IC80; actives deviate in either direction | B-score at 10 µM | 110,000 compounds, 1.3% hits | AID 449768;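 active = Z score or B-score, a plate-position-corrected score, falls beyond the plate's 99.7% confidence bounds, in either direction; inactive = both scores lie inside the 99.7% bounds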
D1 PAM confirm: confirmation of human D1 dopamine receptor allosteric modulators; 2,200 compounds, 88% hits; HEK293 D1 CRE-luciferase, dopamine EC30 potentiation; stronger effect = higher value; luminescence at 10 µM; shares compounds with D1 allo mod;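 active = luminescence in either of two replicates above the same-plate mean plus 3 SD of the low-dose dopamine control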
D1 ag no DA: secondary test of D1 modulators: activity without dopamine. luminescence at 10 µM. AID 646. 1,900 compounds, 0.8% hits. HEK293 D1 CRE-luciferase, luminescence, no dopamine; stronger effect = higher value. shares compounds with D1 allo mod; in the data active = luminescence above about 3900
Isoprot counter: isoproterenol response counter-screen activity for D1 modulators | calls only at 10 µM | shares compounds with D1 allo mod | 2,200 compounds, 63% hits | HEK293 D1 CRE-luciferase, isoproterenol EC30 counter-screen;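 active = luminescence in either replicate above plate mean of wells with a partly effective reference agonist dose plus 3 SD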;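 also: isoproterenol raises cAMP through native beta-adrenoceptor Gs so signal bypasses D1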
Of the large screens only hits and unclear results are named; the others gave an inactive call (follow-up assays come after a bar, where shown). Many of the other results were omitted from the sample, so hits are more common in it than they were.

COC(=O)c1nc2n(n1)C(c1ccc(OC)c(OC)c1)C(C(=O)OC1CCCCC1)=C(C)N2 (stereo unspecified)	D1 allo mod 3.3 | D1 PAM confirm 7744 | Isoprot counter inactive
CSc1nsc(/C=C/Nc2cccc(Cl)c2)c1C#N	none (no result: D1 allo mod, AP ELISA ortho, HEK293 NFkB inh, E coli RNAP)
CCCn1cnc2c1c(=O)n(CCCCC(C)=O)c(=O)n2C	none (no result: D1 allo mod, AP ELISA ortho, HEK293 NFkB inh, E coli RNAP)
CC(C)(Cl)C1Cc2cc3ccc(=O)oc3cc2O1 (stereo unspecified)	none (no result: D1 allo mod, AP ELISA ortho, HEK293 NFkB inh, E coli RNAP)
CCCCn1c(=NC(=O)c2ccco2)c(C(=O)OCC)cc2c(=O)n3ccccc3nc21	D1 allo mod 5.6 | D1 PAM confirm 9240 | D1 ag no DA inactive | Isoprot counter inactive
COc1ccc(NC(=O)Cn2nnc(-c3ccccc3NC(=O)C3CC3)n2)cc1	none
COc1ccccc1-c1nc(C#N)c(NCc2ccc(F)cc2)o1	none
COCCN1C(=O)C(=O)/C(=C(/O)c2ccc(OCC(C)C)cc2)C1c1cccnc1 (stereo unspecified)	none (no result: hDAT+cocaine)
O=C(c1cccc(Cl)c1)N1CCC(=O)N(C(CO)Cc2ccccc2)CC1 (stereo unspecified)	none (no result: D1 allo mod, AP ELISA ortho, HEK293 NFkB inh, E coli RNAP)
CCOc1cc(-c2c(C#N)c(N)nc3c2CCCC3C)ccc1O (stereo unspecified)	D1 allo mod 5.5 | D1 PAM confirm 8596 | D1 ag no DA inactive | Isoprot counter active
Cc1sc2nc(SC(C)C)nc(N)c2c1C	D1 allo mod 14 | D1 PAM confirm 13552 | D1 ag no DA inactive | Isoprot counter active
CCCCn1c(SCC(=O)c2ccccc2)nc2c1c(=O)[nH]c(=O)n2C	none (no result: AP ELISA ortho, E coli RNAP)
COc1cccc(-c2csc3nnc(SCC(=O)c4ccc(NC(C)=O)cc4)n23)c1	D1 allo mod 3 | D1 PAM confirm 9644 | D1 ag no DA inactive | Isoprot counter active
Cc1ccc(CNc2oc(-c3cccs3)nc2C#N)cc1	D1 allo mod 18 | D1 PAM confirm 22592 | D1 ag no DA inactive | Isoprot counter active
N#Cc1nc(-c2cccs2)oc1NCc1ccccc1	none (no result: D1 allo mod, HEK293 NFkB inh)
O=C1CN(c2nc3ccccc3n3cnnc23)CC(=O)N1CCc1ccccc1	none
CCOc1ccc(CCNS(=O)(=O)c2cnc[nH]2)cc1OCC	D1 allo mod 25 | D1 PAM confirm 24048 | Isoprot counter active
O=S(=O)(NCCc1ccncc1)c1cc(Br)ccc1F	none
COc1ccccc1N1CCN(CCc2n[nH]c(=S)n2-c2ccccc2)CC1	none (no result: E coli RNAP)
CCOc1ccc(NC(=O)Cn2nnc(-c3ccccc3NC(=O)C3CC3)n2)cc1	E coli RNAP 23.7
O=C(Nc1ccc(O)cc1)c1ccc(C(=O)c2ccccc2)o1	D1 allo mod -3.2
O=C1C(Cl)=C(NCC2CCCO2)C(=O)N1C1CCCCC1 (stereo unspecified)	D1 allo mod 4.4 | D1 PAM confirm 8656 | D1 ag no DA inactive | Isoprot counter inactive
Cc1cccc(CN2[C@@H](CC(C)C)COCCS2(=O)=O)c1	none (no result: D1 allo mod, AP ELISA ortho, HEK293 NFkB inh, E coli RNAP)
CCn1c(N)c(C(=O)Nc2ccccc2C(=O)OC)sc1=S	none
COc1ccc(-c2csc(N3CCN(C(=O)c4ccccc4)CC3)n2)cc1	none (no result: D1 allo mod, AP ELISA ortho, HEK293 NFkB inh, E coli RNAP)
CC(C)(C)c1cnnn1-c1ccc(C(=O)CCl)cc1	none (no result: D1 allo mod, AP ELISA ortho, HEK293 NFkB inh, E coli RNAP)
CNc1nc(C)nc(-c2ccccc2O)n1	D1 allo mod 9.1 (no result: hDAT+cocaine) | D1 PAM confirm 23276 | D1 ag no DA inactive | Isoprot counter active
COc1ccccc1N1CCN(C(=O)c2ccc(NC(C)=O)cc2)CC1	hDAT+cocaine -3.1
